# How the values were obtained:
# [1] = target: T1, Ribosomal protein S6 kinase beta-1 (Homo sapiens, UniProt P23443); test: Inhibition of p70S6K-mediated ribosomal protein S6 phosphorylation in human PC3 cells after 3 hrs by chemiluminescence assay; format: cell-based, PC-3
# Summary of the method: (§1)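 A549 or PC-3 cells seeded at 7.5 × 10³ cells/well in DMEM with heat-inactivated 10% FBS, 1% penicillin–streptomycin, 1% non-essential amino acids, grown 48 h at 37 °C, 5% CO₂. Treated 3 h with compound at 1.2–300 nM, triplicate, 0.2% DMSO final. Fixed in 4% formaldehyde, blocked, probed with anti-phospho-S6 (Ser240/244) and anti-total-S6 overnight at 4 °C, chemiluminescent read-out.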
# [2] = target: T1, Ribosomal protein S6 kinase beta-1; test: Inhibition of p70S6K after 3 hrs by luciferase based chemiluminescence assay
# [3] = target: T2, RAC-alpha serine/threonine-protein kinase (Homo sapiens, UniProt P31749); test: Inhibition of AKT1-mediated GSK3beta phosphorylation in human PC3 cells after 3 hrs by chemiluminescence assay; format: cell-based, PC-3
# Summary of the method: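 PC-3 cells seeded at 7.5 × 10³ cells/well, grown 24 h, then serum-starved 24 h. Compound treatment 3 h in triplicate (0.2% DMSO final), followed by 100 ng/ml IGF1 for 30 min. Fixed and processed as a cell ELISA using anti-phospho-GSK3β (S9) and anti-total-GSK3β antibodies, chemiluminescent read-out.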
# [4] = Drug metabolism in mouse liver microsomes at 15 uM after 30 mins; format: ADME, Microsome; details: read-out: Drug metabolism
# Summary of the method: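 Mouse liver microsomes at 0.5 mg/mL, incubated 30 min with compound at 15 µM; value reported as % conversion.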
# [5] = target: T1, Ribosomal protein S6 kinase beta-1; test: Inhibition of p70S6K-mediated ribosomal protein S6 phosphorylation in human A549 cells after 3 hrs by chemiluminescence assay; format: cell-based; summary of the method: as §1
# [6] = target: T2, RAC-alpha serine/threonine-protein kinase; test: Inhibition of AKT1 after 3 hrs by luciferase based chemiluminescence assay
# [7] = test system: PC-3; test: Anticancer activity against human PC3 prostate tumor cell xenografted model at 100 mg/kg, po qd for 15 days; format: functional; details: PC-3, 360 h, read-out: TGI
# [8] = Clearance in rat at 5 mg/kg; format: ADME, organism-based; parameters: dose 5 mg/kg; details: in vivo
# [9] = Oral bioavailability in rat at 5 mg/kg; format: ADME, organism-based; details: in vivo
# [10] = Cmax in rat at 5 mg/kg, iv; format: ADME, organism-based; parameters: dose 5 mg/kg, route intravenous; details: in vivo
# [11] = Plasma concentration in mouse at 100 mg/kg after 1 hr; format: ADME, organism-based; parameters: dose 100 mg/kg
# Summary of the method: (§2)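 Mouse plasma levels measured 1 and 4 h after a 100 mg/kg dose.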
# [12] = Plasma concentration in mouse at 100 mg/kg after 4 hrs; format: ADME, organism-based; parameters: dose 100 mg/kg; summary of the method: as §2
# [13] = Half life in rat at 5 mg/kg, po; format: ADME, organism-based; parameters: dose 5 mg/kg, route oral; details: in vivo
# [14] = test system: Rattus norvegicus; test: Dose normalized AUC in rat at 5 mg/kg, po; format: ADME, organism-based; parameters: dose 5 mg/kg, route oral; details: in vivo
# [15] = Volume of distribution in rat at 5 mg/kg; format: ADME, organism-based; parameters: dose 5 mg/kg; details: in vivo
# [16] = test system: Rattus norvegicus; test: Dose normalized AUC in rat at 5 mg/kg, iv; format: ADME, organism-based; parameters: dose 5 mg/kg, route intravenous; details: in vivo
# [17] = Cmax in rat at 5 mg/kg, po; format: ADME, organism-based; parameters: dose 5 mg/kg, route oral; details: in vivo
# [18] = Half life in rat at 5 mg/kg, iv; format: ADME, organism-based; parameters: dose 5 mg/kg, route intravenous; details: in vivo
# T2 sequence (P31749 whole entry): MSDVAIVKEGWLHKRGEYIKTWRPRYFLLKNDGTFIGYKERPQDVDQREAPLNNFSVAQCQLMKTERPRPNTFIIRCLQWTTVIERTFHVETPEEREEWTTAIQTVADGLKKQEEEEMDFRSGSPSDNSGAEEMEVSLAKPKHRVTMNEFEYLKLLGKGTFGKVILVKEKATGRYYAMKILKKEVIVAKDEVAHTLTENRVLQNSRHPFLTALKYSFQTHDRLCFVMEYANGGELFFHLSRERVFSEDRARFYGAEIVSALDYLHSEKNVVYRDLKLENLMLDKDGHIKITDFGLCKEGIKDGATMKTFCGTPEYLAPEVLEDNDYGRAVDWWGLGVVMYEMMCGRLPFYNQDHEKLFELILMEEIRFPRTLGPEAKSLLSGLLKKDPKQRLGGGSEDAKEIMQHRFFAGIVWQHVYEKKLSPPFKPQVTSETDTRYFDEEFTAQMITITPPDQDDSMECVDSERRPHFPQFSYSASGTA
# T1 sequence (P23443 whole entry): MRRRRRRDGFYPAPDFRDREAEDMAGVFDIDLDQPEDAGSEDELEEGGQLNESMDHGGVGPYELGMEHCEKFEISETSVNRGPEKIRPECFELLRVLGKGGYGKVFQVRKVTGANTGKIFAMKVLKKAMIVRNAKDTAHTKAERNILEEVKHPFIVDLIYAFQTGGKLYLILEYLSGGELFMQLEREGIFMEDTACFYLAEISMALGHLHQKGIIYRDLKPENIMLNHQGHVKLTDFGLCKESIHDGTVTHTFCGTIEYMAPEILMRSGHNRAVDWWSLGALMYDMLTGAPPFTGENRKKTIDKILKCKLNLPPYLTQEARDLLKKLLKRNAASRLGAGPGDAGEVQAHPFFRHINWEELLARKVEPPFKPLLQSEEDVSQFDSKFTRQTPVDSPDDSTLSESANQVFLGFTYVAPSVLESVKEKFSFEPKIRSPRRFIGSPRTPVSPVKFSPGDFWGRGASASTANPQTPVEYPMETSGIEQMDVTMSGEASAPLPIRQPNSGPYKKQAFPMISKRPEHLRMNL
Compound,IC50 [1] [nM],IC50 [2] [nM],IC50 [3] [nM],"metabolised at 0.5 h, 15 µM [4] [%]",IC50 [5] [nM],IC50 [6] [nM],inhibition in vivo at 100 mg/kg [7] [%],clearance [8] [mL/min/kg],bioavailability [9] [%],Cmax [10] [nM],concentration at 1 h [11] [nM],concentration at 4 h [12] [nM],half-life [13] [h],AUC/dose [14] [µM·kg·h/mg],Vd [15] [L/kg],AUC/dose [16] [µM·kg·h/mg],Cmax [17] [nM],half-life [18] [h]
CCc1n[nH]c2ncnc(N3CCN(c4cc(Cl)cc(NCCN5CCCC5)c4C)CC3)c12,832,3,3590,18,80,434,–,–,–,–,–,–,–,–,–,–,–,–
CCc1n[nH]c2ncnc(N3CCN(c4cc(Cl)cc(NCCN(C)C)c4C)CC3)c12,211,2,9030,29,45,–,49,–,–,–,–,–,–,–,–,–,–,–
Cc1c(NCCN(C)C)cc(Cl)cc1N1CCN(c2ncnc3[nH]nc(Br)c23)CC1,141,2,4280,50,43,–,–,–,–,–,–,–,–,–,–,–,–,–
Cc1c(NCCN2CCCC2)cc(Cl)cc1N1CCN(c2ncnc3[nH]nc(Br)c23)CC1,446,2,1270,19,94,42,–,–,–,–,–,–,–,–,–,–,–,–
CCOc1cc(NCCN2CCCC2)c(C)c(N2CCN(c3ncnc4[nH]nc(Br)c34)CC2)c1,–,2,9070,–,197,56,–,–,–,–,–,–,–,–,–,–,–,–
Cc1c(NCCN2CCCC2)cc(OCC(C)C)cc1N1CCN(c2ncnc3[nH]nc(Br)c23)CC1,214,1,700,–,37,9,–,79.5,13,1150,1200,1300,1.7,0.05,14.7,0.35,70,2.5
